pIC50: −log10 of the molar value. Calls of active or inactive are those of the source. The rule behind the calls is not given here.
Columns and labels:
[1] = target: T1, DNA topoisomerase 1 (Homo sapiens) (UniProt P11387); experiment: Inhibition of human topoisomerase 1-mediated relaxation of supercoiled pBR322 DNA at 50 to 400 uM after 15 to 30 mins by agarose gel electrophoresis in presence of 1 mM magnesium
T1 sequence (whole entry): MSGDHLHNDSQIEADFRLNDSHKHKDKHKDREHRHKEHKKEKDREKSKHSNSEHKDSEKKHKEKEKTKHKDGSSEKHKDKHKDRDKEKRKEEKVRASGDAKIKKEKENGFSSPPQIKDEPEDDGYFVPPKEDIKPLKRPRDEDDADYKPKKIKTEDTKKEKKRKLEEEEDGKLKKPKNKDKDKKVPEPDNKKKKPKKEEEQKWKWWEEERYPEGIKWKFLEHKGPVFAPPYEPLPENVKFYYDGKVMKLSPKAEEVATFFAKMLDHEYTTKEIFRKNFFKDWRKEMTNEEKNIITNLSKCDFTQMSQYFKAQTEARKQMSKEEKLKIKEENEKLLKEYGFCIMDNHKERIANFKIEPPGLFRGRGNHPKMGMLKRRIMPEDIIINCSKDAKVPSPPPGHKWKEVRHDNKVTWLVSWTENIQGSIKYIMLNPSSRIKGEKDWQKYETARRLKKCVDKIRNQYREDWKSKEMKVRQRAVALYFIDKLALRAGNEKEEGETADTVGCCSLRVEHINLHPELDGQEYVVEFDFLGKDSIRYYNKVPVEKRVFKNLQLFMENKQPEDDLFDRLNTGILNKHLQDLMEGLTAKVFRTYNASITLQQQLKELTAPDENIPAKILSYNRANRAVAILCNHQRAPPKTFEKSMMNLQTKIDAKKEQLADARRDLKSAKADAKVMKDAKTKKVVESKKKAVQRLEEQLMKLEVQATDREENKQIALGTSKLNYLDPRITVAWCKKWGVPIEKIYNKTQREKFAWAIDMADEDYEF
Outline: (§1)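 Human Topo I relaxation of supercoiled pBR322 at 37 °C, run as the standard assay. Mg2+ raised up to 1 mM, NaCl up to 100 mM, or potassium glutamate up to 200 mM. Products resolved on agarose gels.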

[2] = target: T2, Topoisomerase I (Bos taurus) (UniProt Q2HPH0); experiment: Inhibition of calf thymus topoisomerase 1-mediated relaxation of supercoiled pBR322 DNA after 15 mins by agarose gel electrophoresis
T2 sequence (whole entry): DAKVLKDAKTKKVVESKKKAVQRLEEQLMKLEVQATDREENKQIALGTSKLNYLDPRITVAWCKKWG
Outline: (§2)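 Supercoiled pBR322 (0.3 μg) relaxed by human Topo I (1 unit, 30 min; or 2 units, 15 min) or calf thymus Topo I (0.5 unit, 15 min), 37 °C. Buffer: 50 mM Tris-HCl pH 7.5, 1 mM MgCl2, 1 mM DTT, 50 μg/mL BSA. Stopped with 25 mM EDTA. Run on 1.2% agarose in TAE, ethidium-stained and quantified. IC50 taken from these gels.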

[3] = target: DNA topoisomerase 2-alpha (Homo sapiens) (UniProt P11388); experiment: Dissociation of human topo 2-etoposide-DNA ternary complex assessed as nicked DNA formation at 150 uM after 20 mins by two-step DNA cleavage assay; details: in the assay text read “linear DNA” for “nicked DNA”
Sequence of DNA topoisomerase 2-alpha (Homo sapiens) (P11388 whole entry): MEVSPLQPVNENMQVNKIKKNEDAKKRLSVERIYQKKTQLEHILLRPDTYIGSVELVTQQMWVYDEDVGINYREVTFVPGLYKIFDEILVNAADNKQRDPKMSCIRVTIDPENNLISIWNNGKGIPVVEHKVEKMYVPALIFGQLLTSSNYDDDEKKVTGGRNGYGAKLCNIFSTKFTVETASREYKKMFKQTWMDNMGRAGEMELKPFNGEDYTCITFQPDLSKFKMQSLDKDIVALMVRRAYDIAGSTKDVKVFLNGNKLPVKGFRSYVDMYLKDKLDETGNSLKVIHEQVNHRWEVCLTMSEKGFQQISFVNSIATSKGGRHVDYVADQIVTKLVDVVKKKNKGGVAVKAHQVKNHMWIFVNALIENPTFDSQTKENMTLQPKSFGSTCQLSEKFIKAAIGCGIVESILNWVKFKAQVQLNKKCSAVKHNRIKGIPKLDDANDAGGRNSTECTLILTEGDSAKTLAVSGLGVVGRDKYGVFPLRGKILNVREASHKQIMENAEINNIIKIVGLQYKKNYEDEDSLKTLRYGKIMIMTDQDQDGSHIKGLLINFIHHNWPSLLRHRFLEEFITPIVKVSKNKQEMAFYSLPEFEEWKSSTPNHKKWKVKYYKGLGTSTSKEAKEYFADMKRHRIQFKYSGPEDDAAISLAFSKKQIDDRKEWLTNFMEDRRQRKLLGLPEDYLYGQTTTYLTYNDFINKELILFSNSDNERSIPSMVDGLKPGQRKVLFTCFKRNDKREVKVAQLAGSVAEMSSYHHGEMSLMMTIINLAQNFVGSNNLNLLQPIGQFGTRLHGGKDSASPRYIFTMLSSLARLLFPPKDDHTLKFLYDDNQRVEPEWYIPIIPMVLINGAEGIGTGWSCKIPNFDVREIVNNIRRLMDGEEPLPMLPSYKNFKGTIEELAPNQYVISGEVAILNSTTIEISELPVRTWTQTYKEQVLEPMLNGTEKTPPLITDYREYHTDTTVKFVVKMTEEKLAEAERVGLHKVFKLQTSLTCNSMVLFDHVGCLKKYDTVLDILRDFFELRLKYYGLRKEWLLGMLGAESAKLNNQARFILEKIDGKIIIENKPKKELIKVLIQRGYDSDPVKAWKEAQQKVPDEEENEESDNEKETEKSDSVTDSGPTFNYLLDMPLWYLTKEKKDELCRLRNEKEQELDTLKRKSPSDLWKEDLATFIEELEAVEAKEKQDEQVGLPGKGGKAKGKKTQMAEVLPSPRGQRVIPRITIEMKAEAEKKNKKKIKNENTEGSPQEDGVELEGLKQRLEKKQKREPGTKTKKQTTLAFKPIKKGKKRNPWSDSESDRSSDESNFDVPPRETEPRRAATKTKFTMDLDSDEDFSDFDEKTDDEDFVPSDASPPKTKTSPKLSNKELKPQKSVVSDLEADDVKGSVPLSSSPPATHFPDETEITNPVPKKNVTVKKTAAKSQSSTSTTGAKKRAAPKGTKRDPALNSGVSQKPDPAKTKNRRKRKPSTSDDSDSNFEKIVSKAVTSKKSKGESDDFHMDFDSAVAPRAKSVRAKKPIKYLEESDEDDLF
Outline: (§3)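 Human Topo II with 7.5 μM etoposide on relaxed plasmid DNA (50 mM Tris-HCl pH 8, 10 mM MgCl2, 10 mM DTT, 1 mM ATP, BSA; 6-fold scale), 37 °C 5 min. Then 150 μM SD8 or 2% DMSO at 37 °C. Timed aliquots stopped with 1% SDS, then EDTA/proteinase K 50 °C 60 min. Linear DNA quantified on ethidium agarose gels.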

[4] = target: T1, DNA topoisomerase 1 (Homo sapiens); experiment: Ratio of CPT IC50 to compound IC50 for human topoisomerase 1-mediated relaxation of supercoiled pBR322 DNA
[5] = target: T1, DNA topoisomerase 1 (Homo sapiens); experiment: Dissociation of human topo 1-CPT-DNA ternary complex assessed as reduction in nicked DNA formation at 160 uM after 10 mins by dilution DNA cleavage assay relative to untreated-control; design: scale not given: the % may be the effect or the level left
Outline: (§4)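 Topo I cleavage mix (0.6 μg relaxed plasmid, 5 units human Topo I, 2.5 μM CPT), 37 °C 5 min. Then diluted 10-fold in drug-free buffer or buffer holding 2.5 μM CPT, 160 μM SD8, or both, 37 °C 10 min. SDS/EDTA/proteinase K workup. Nicked DNA normalized to the undiluted control; mean and absolute deviation of two assays.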

[6] = target: T1, DNA topoisomerase 1 (Homo sapiens); experiment: Inhibition of human topoisomerase 1-mediated relaxation of supercoiled pBR322 DNA at 50 to 400 uM after 15 to 30 mins by agarose gel electrophoresis in presence of 200 mM potassium glutamate; outline: as §1
[7] = target: T1, DNA topoisomerase 1 (Homo sapiens); experiment: Inhibition of human topoisomerase 1-mediated plasmid DNA cleavage preincubated at 150 uM for 5 mins before addition of poison measured after 10 mins by agarose gel electrophoresis
Outline: (§5)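 Two-step assay at 4-fold scale: Topo I or human Topo II with 150 μM SD8, 37 °C 5 min. Aliquots then given 7.5 μM CPT (Topo I) or 7.5 μM etoposide (Topo II), 37 °C 10 min. Stopped with 1% SDS, then proteinase K (Topo I 37 °C 15 min; Topo II 50 °C 60 min). Gel readout.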

[8] = target: T1, DNA topoisomerase 1 (Homo sapiens); experiment: Inhibition of human topoisomerase 1-mediated relaxation of supercoiled pBR322 DNA at 50 to 400 uM after 15 to 30 mins by agarose gel electrophoresis; outline: as §2
[9] = target: T1, DNA topoisomerase 1 (Homo sapiens); experiment: Inhibition of human topoisomerase 1-mediated relaxation of supercoiled pBR322 DNA at 50 to 400 uM after 15 to 30 mins by agarose gel electrophoresis in presence of 100 mM NaCl; outline: as §1
DNA topoisomerase 1 = target: T3, DNA topoisomerase 1 (Homo sapiens, UniProt P11387); experiment: Inhibition of human topoisomerase 1-mediated relaxation of supercoiled pBR322 DNA after 15 to 30 mins by agarose gel electrophoresis; outline: as §2
T3 sequence (P11387 whole entry): T1 sequence (whole entry)

[10] = target: DNA topoisomerase 2-alpha (Homo sapiens) (UniProt P11388); experiment: Dissociation of human topo 2-etoposide-DNA ternary complex assessed as reduction in […] formation at 150 uM by two-step DNA cleavage assay; outline: as §3
[11] = target: T1, DNA topoisomerase 1 (Homo sapiens); experiment: Inhibition of human topoisomerase 1-mediated plasmid DNA cleavage at 25 to 200 uM after 10 mins by agarose gel electrophoresis
Outline: (§6)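 Relaxed plasmid (0.3 μg) with 5 units human Topo I at 37 °C for 10 min. Buffer: pH 7.5, 1 mM MgCl2. Stopped with 1% SDS, then 25 mM EDTA and 100 μg/mL proteinase K, 37 °C 15 min. Phenol extraction, 1.2% agarose gel with ethidium bromide at 2 V/cm for 12 h. 5 μM CPT reaction as control.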

[12] = target: T1, DNA topoisomerase 1 (Homo sapiens); experiment: Dissociation of human topo 1-CPT-DNA ternary complex assessed as reduction in nicked DNA formation at 160 uM after 10 mins by dilution DNA cleavage assay in presence of 2.5 uM CPT; design: scale not given: the % may be the effect or the level left; outline: as §4
[13] = target: DNA topoisomerase 2-alpha (Homo sapiens) (UniProt P11388); experiment: Inhibition of human topoisomerase 2-mediated plasmid DNA cleavage at 25 to 200 uM after 10 mins by agarose gel electrophoresis electrophoresis
Outline: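 Relaxed plasmid (0.3 μg) with 5 units human Topo II and 1 mM ATP at 37 °C for 10 min. Buffer: pH 8, 10 mM MgCl2. Stopped with 1% SDS, then EDTA and proteinase K at 50 °C for 60 min. Extracted and run on ethidium agarose gels.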

[14] = target: T1, DNA topoisomerase 1 (Homo sapiens); experiment: Dissociation of human topo 1-CPT-DNA ternary complex assessed as reduction in nicked DNA formation at 150 uM by two-step DNA cleavage assay; design: scale not given: the % may be the effect or the level left
Outline: (§7)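 Topo I with 7.5 μM CPT on relaxed plasmid DNA (6-fold scaled cleavage mix: 50 mM Tris-HCl pH 7.5, 1 mM MgCl2, 1 mM DTT, BSA), 37 °C 5 min. Then 150 μM SD8 or DMSO (2% final), continued at 37 °C. Aliquots taken at set times, stopped with 1% SDS, then EDTA/proteinase K 37 °C 15 min. Nicked DNA read on ethidium agarose gels.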

[15] = target: T1, DNA topoisomerase 1 (Homo sapiens); experiment: Dissociation of human topo 1-CPT-DNA ternary complex assessed as reduction in nicked DNA formation at 160 uM after 10 mins by dilution DNA cleavage assay; design: scale not given: the % may be the effect or the level left; outline: as §4
[16] = target: DNA topoisomerase 2-alpha (Homo sapiens) (UniProt P11388); experiment: Inhibition of human topoisomerase 2-mediated relaxation of supercoiled pBR322 DNA at 50 to 400 uM after 30 mins by agarose gel electrophoresis
Outline: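 Human Topo II (2 units) relaxed 0.3 μg supercoiled pBR322 at 37 °C for 30 min. Stopped with 25 mM EDTA, 5 min. Analyzed on agarose gels.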

[17] = target: T1, DNA topoisomerase 1 (Homo sapiens); experiment: Stimulation of human topoisomerase 1-mediated plasmid DNA cleavage at 25 to 200 uM after 10 mins by agarose gel electrophoresis; outline: as §6
[18] = target: DNA topoisomerase 2-alpha (Homo sapiens) (UniProt P11388); experiment: Inhibition of human topoisomerase 2-mediated plasmid DNA cleavage preincubated at 150 uM for 5 mins before addition of poison measured after 10 mins by agarose gel electrophoresis; outline: as §5
[19] = target: T1, DNA topoisomerase 1 (Homo sapiens); experiment: Dissociation of human topo 1-CPT-DNA ternary complex assessed as reduction in nicked DNA formation measuring remaining ternary complex at 150 uM after 20 mins by two-step DNA cleavage assay; outline: as §7

- inhibition [1]: Active
- inhibition [2]: Active
- Activity [3]: 107%
- Ratio IC50 [4]: 0.5
- Activity [5]: 20%
- inhibition [6]: Active
- inhibition [8]: Active
- inhibition [9]: Active
- pIC50 (DNA topoisomerase 1): 4.22
- Activity [10]: inactive
- inhibition [11]: Active
- Activity [12]: 46%
- inhibition [13]: Active
- Activity [14]: 40%
- Activity [15]: 55%
- inhibition [16]: Active
- Activity [17]: inactive
- Activity [19]: 53%
SMILES: CC(=O)O[C@@H]1[C@@H](C)O[C@@H](c2ccc3c(c2O)[C@@H](O)[C@]24O[C@@]2(C3=O)[C@@]2(O)C(=O)C=C(C)C[C@@]2(O)C[C@@H]4O)C[C@H]1OC(=O)/C=C/C=C/C=C/C=C/C(=O)Nc1c(O)c2ccc(O)c(Cl)c2oc1=O [SIMOCYCLINONE D8]
- inhibition [7]: Active
- inhibition [18]: Active

From ChEMBL document CHEMBL2163298, “Inhibition of human topoisomerases I and II by simocyclinone D8” (J Nat Prod, 2012)
